{"source": "ChEMBL document CHEMBL3272018", "about": "“Synthesis of aziridinylallylaminophosphine oxides and sulfides as potential adjuvant cancer chemotherapeutic agents” (J Med Chem, 1976)", "key": {"[1]": {"system": "L1210", "test": "In vivo antitumor activity against mouse L1210 cells in prognostic scoring system assessed as survival rate at 2.5 mg/kg, qd administered for 15 days", "type": "functional, organism-based", "parameters": "dose 2.5 mg/kg", "how_it_was_run": "(§1)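 L1210 leukaemia in mice, run as an ascites tumour system. Injections were once daily for 9 or 15 days, or as a single dose. Response is the increase in survival time, given as T/C %, treated over untreated controls; a larger value means more activity. Weight change is the treated-group mean minus the control-group mean, in grams.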"}, "[2]": {"system": "W256", "test": "Antitumor activity against rat Walker 256 cells intramuscularly allografted in rat assessed as tumor growth inhibition", "type": "functional", "conditions": "W256, im", "how_it_was_run": "(§2)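 Dosed once daily for 5 days. Response is tumor progression in treated (T) versus untreated control (C) animals, expressed as T/C percentage. Host weight change is reported as the average net weight change of the test group minus that of the controls, in grams.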"}, "[3]": {"test": "Toxicity in rat allografted with rat Walker 256 cells intramuscularly", "type": "organism-based"}, "[4]": {"test": "Therapeutic index, ratio of LD50 for rat allografted with rat Walker 256 cells to ED10 for antitumor activity against rat Walker 256 cells intramuscularly allografted in rat", "type": "cell-based", "conditions": "read-out: TI", "how_it_was_run": "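Therapeutic index is LD50/ED10 in the Walker 256 solid tumour system. ED10 is the dose giving a 10% tumour weight reduction, with values extrapolated from dose-response data.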"}, "[5]": {"system": "Rattus norvegicus", "test": "Toxicity in rat allografted with rat Walker 256 cells intramuscularly assessed as change in body weight at 0.4 mg/kg, qd administered for 5 days", "type": "organism-based", "parameters": "dose 0.4 mg/kg, route intramuscular", "conditions": "in vivo, im, 120 h", "how_it_was_run": "(§3)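 Walker 256 carcinoma solid-tumour system in rats (parent line, or the line resistant to cytoxan). Dosing was one injection per day for 5 days. Toxicity was taken as the average net body-weight change of the treated group minus the average net weight change of the untreated tumour-bearing controls, in grams.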"}, "[6]": {"system": "Musca domestica", "test": "Toxicity in male house fly assessed as lowest dose required to cause complete sterility administered in sugar", "type": "organism-based", "conditions": "in vivo, po"}, "[7]": {"system": "W256", "test": "Antitumor activity against rat Walker 256 cells intramuscularly allografted in rat assessed as tumor growth inhibition at 0.4 mg/kg, qd administered for 5 days relative to control", "type": "functional", "conditions": "W256, im, 120 h, route intramuscular, read-out: TGI", "how_it_was_run": "as §2"}, "[8]": {"system": "Musca domestica", "test": "Toxicity in male house fly assessed as lowest dose required to cause complete sterility administered in food", "type": "organism-based", "conditions": "in vivo, po"}, "[9]": {"system": "W256", "test": "Antitumor activity against rat Walker 256 cells intramuscularly allografted in rat assessed as survival rate at 0.4 mg/kg, qd administered for 5 days", "type": "functional, organism-based", "parameters": "dose 0.4 mg/kg", "how_it_was_run": "(§4)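 Rats bearing Walker 256 carcinoma as a solid tumor; lines 1-8 use a cytoxan-resistant Walker 256 subline. Dosed once daily for 5 days. Treated (T) and untreated control (C) groups are compared, and the response is given as T/C percentage, reflecting increase in survival time. Host weight change is the average weight change of the test group minus that of the controls, in grams.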"}, "[10]": {"test": "Antitumor activity against rat Lewis-Lymphoma 8 cells allografted in Lewis-Wistar rat assessed as tumor regression at 20 mg/kg, ip administered for 2 weeks measured for 9 to 10 months relative to control", "type": "functional", "conditions": "route intraperitoneal"}, "[11]": {"system": "W256", "test": "Antitumor activity against cytoxan-resistant rat Walker 256 cells intramuscularly allografted in rat assessed as survival rate at 12 mg/kg, qd administered for 5 days", "type": "functional, organism-based", "parameters": "dose 12 mg/kg", "how_it_was_run": "as §4"}, "[12]": {"system": "Rattus norvegicus", "test": "Toxicity in rat allografted with cytoxan-resistant rat Walker 256 cells intramuscularly assessed as change in body weight at 12 mg/kg, qd administered for 5 days", "type": "organism-based", "parameters": "dose 12 mg/kg, route intramuscular", "conditions": "in vivo, im, 120 h", "how_it_was_run": "as §3"}, "[13]": {"system": "L1210", "test": "In vivo antitumor activity against mouse L1210 cells in prognostic scoring system […] at 5 mg/kg, qd administered for 15 days relative to control", "type": "functional", "conditions": "L1210, 360 h, read-out: TGI"}, "[14]": {"system": "W256", "test": "Antitumor activity against rat Walker 256 cells intramuscularly allografted in rat assessed as survival rate at 12 mg/kg, qd administered for 5 days", "type": "functional, organism-based", "parameters": "dose 12 mg/kg", "how_it_was_run": "as §4"}, "[15]": {"system": "W256", "test": "Antitumor activity against cytoxan-resistant rat Walker 256 cells intramuscularly allografted in rat assessed as tumor growth inhibition at 12 mg/kg, qd administered for 5 days relative to control", "type": "functional", "conditions": "W256, im, 120 h, route intramuscular, read-out: TGI", "how_it_was_run": "as §2"}, "[16]": {"system": "L1210", "test": "In vivo antitumor activity against mouse L1210 cells in prognostic scoring system assessed as survival rate at 7 mg/kg, qd administered for 15 days", "type": "functional, organism-based", "parameters": "dose 7 mg/kg", "how_it_was_run": "as §1"}, "[17]": {"system": "W256", "test": "Antitumor activity against cytoxan-resistant rat Walker 256 cells intramuscularly allografted in rat assessed as tumor growth inhibition at 3 mg/kg, qd administered for 5 days relative to control", "type": "functional", "conditions": "W256, im, 120 h, route intramuscular, read-out: TGI", "how_it_was_run": "as §2"}, "[18]": {"system": "W256", "test": "Antitumor activity against cytoxan-resistant rat Walker 256 cells intramuscularly allografted in rat assessed as survival rate at 3 mg/kg, qd administered for 5 days", "type": "functional, organism-based", "parameters": "dose 3 mg/kg", "how_it_was_run": "as §4"}, "[19]": {"system": "W256", "test": "Antitumor activity against cytoxan-resistant rat Walker 256 cells intramuscularly allografted in rat assessed as survival rate at 6 mg/kg, qd administered for 5 days", "type": "functional, organism-based", "parameters": "dose 6 mg/kg", "how_it_was_run": "as §4"}, "[20]": {"system": "W256", "test": "Antitumor activity against cytoxan-resistant rat Walker 256 cells intramuscularly allografted in rat assessed as tumor growth inhibition at 6 mg/kg, qd administered for 5 days relative to control", "type": "functional", "conditions": "W256, im, 120 h, route intramuscular, read-out: TGI", "how_it_was_run": "as §2"}, "[21]": {"system": "L1210", "test": "In vivo antitumor activity against mouse L1210 cells in prognostic scoring system assessed as survival rate at 11 mg/kg, qd administered for 15 days", "type": "functional, organism-based", "parameters": "dose 11 mg/kg", "how_it_was_run": "as §1"}, "[22]": {"system": "Rattus norvegicus", "test": "Toxicity in rat allografted with cytoxan-resistant rat Walker 256 cells intramuscularly assessed as change in body weight at 3 mg/kg, qd administered for 5 days", "type": "organism-based", "parameters": "dose 3 mg/kg, route intramuscular", "conditions": "in vivo, im, 120 h", "how_it_was_run": "as §3"}, "[23]": {"system": "Rattus norvegicus", "test": "Toxicity in rat allografted with cytoxan-resistant rat Walker 256 cells intramuscularly assessed as change in body weight at 25 mg/kg, qd administered for 5 days", "type": "organism-based", "parameters": "dose 25 mg/kg, route intramuscular", "conditions": "in vivo, im, 120 h", "how_it_was_run": "as §3"}, "[24]": {"system": "L1210", "test": "In vivo antitumor activity against mouse L1210 cells in prognostic scoring system assessed as survival rate at 3 mg/kg, qd administered for 15 days", "type": "functional, organism-based", "parameters": "dose 3 mg/kg", "how_it_was_run": "as §1"}, "[25]": {"system": "W256", "test": "Antitumor activity against cytoxan-resistant rat Walker 256 cells intramuscularly allografted in rat assessed as survival rate at 25 mg/kg, qd administered for 5 days", "type": "functional, organism-based", "parameters": "dose 25 mg/kg", "how_it_was_run": "as §4"}, "[26]": {"system": "L1210", "test": "In vivo antitumor activity against mouse L1210 cells in prognostic scoring system assessed as survival rate at 5 mg/kg, qd administered for 15 days", "type": "functional, organism-based", "parameters": "dose 5 mg/kg", "how_it_was_run": "as §1"}, "[27]": {"system": "W256", "test": "Antitumor activity against rat Walker 256 cells intramuscularly allografted in rat assessed as tumor growth inhibition at 12 mg/kg, qd administered for 5 days relative to control", "type": "functional", "conditions": "W256, im, 120 h, route intramuscular, read-out: TGI", "how_it_was_run": "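Walker 256 carcinoma grown as a solid tumour in rats, with one injection daily for 5 days. Response is given as T/C %, the treated-group measure over the untreated-control tumour measure; a smaller value means more activity. Host toxicity is the mean net weight change of treated minus control animals, in grams.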"}, "[28]": {"system": "Rattus norvegicus", "test": "Toxicity in rat allografted with rat Walker 256 cells intramuscularly assessed as change in body weight at 12 mg/kg, qd administered for 5 days", "type": "organism-based", "parameters": "dose 12 mg/kg, route intramuscular", "conditions": "in vivo, im, 120 h", "how_it_was_run": "as §3"}, "[29]": {"system": "W256", "test": "Antitumor activity against cytoxan-resistant rat Walker 256 cells intramuscularly allografted in rat assessed as tumor growth inhibition at 25 mg/kg, qd administered for 5 days relative to control", "type": "functional", "conditions": "W256, im, 120 h, route intramuscular, read-out: TGI", "how_it_was_run": "as §2"}, "[30]": {"system": "Rattus norvegicus", "test": "Toxicity in rat allografted with cytoxan-resistant rat Walker 256 cells intramuscularly assessed as change in body weight at 6 mg/kg, qd administered for 5 days", "type": "organism-based", "parameters": "dose 6 mg/kg, route intramuscular", "conditions": "in vivo, im, 120 h", "how_it_was_run": "as §3"}}, "note": "The source made the active and inactive calls. No cut-off for these calls is given here.", "data": [{"smiles": "C=CCN(CC=C)P(=S)(N1CC1)N1CC1C", "note": "(stereo not given)", "values": [{"measurement": "Activity", "setting": "[1]", "value": "Active"}, {"measurement": "ED10", "setting": "[2]", "value": 0.4, "unit": "mg/kg"}, {"measurement": "LD50", "setting": "[3]", "value": 4, "unit": "mg/kg"}, {"measurement": "selectivity ratio", "setting": "[4]", "value": 10}, {"measurement": "Activity", "setting": "[5]", "value": -4, "unit": "g"}, {"measurement": "Activity", "setting": "[6]", "value": 0.5, "unit": "%"}, {"measurement": "inhibition in vivo at 0.4 mg/kg", "setting": "[7]", "value": 77, "unit": "%"}, {"measurement": "Activity", "setting": "[8]", "value": 0.25, "unit": "%"}, {"measurement": "Activity", "setting": "[9]", "value": "Active"}]}, {"smiles": "C=CCN(CC=C)C(CN1CC1)C(N)=O", "note": "(stereo not given)", "values": [{"measurement": "Activity", "setting": "[10]", "value": 100, "unit": "%"}]}, {"smiles": "C=CCN(C1=CCCCC1)P(=O)(N1CC1)N1CC1", "values": [{"measurement": "Activity", "setting": "[6]", "value": 1, "unit": "%"}, {"measurement": "Activity", "setting": "[8]", "value": 1, "unit": "%"}]}, {"smiles": "C=CCN(CC=C)P(=O)(N(CC=C)CC=C)N1CC1", "values": [{"measurement": "Activity", "setting": "[11]", "value": "Active"}, {"measurement": "Activity", "setting": "[12]", "value": -4, "unit": "g"}, {"measurement": "ED10", "setting": "[2]", "value": 2.5, "unit": "mg/kg"}, {"measurement": "inhibition in vivo at 5 mg/kg", "setting": "[13]", "value": 155, "unit": "%"}, {"measurement": "Activity", "setting": "[14]", "value": "Active"}, {"measurement": "inhibition in vivo at 12 mg/kg", "setting": "[15]", "value": 66, "unit": "%"}, {"measurement": "Activity", "setting": "[16]", "value": "Active"}, {"measurement": "inhibition in vivo at 3 mg/kg", "setting": "[17]", "value": 84, "unit": "%"}, {"measurement": "Activity", "setting": "[18]", "value": "Active"}, {"measurement": "LD50", "setting": "[3]", "value": 75, "unit": "mg/kg"}, {"measurement": "Activity", "setting": "[19]", "value": "Active"}, {"measurement": "selectivity ratio", "setting": "[4]", "value": 30}, {"measurement": "inhibition in vivo at 6 mg/kg", "setting": "[20]", "value": 70, "unit": "%"}, {"measurement": "Activity", "setting": "[21]", "value": "Active"}, {"measurement": "Activity", "setting": "[22]", "value": -1, "unit": "g"}, {"measurement": "Activity", "setting": "[23]", "value": -28, "unit": "g"}, {"measurement": "Activity", "setting": "[24]", "value": "Active"}, {"measurement": "Activity", "setting": "[25]", "value": "Active"}, {"measurement": "Activity", "setting": "[26]", "value": "Active"}, {"measurement": "inhibition in vivo at 12 mg/kg", "setting": "[27]", "value": 0, "unit": "%"}, {"measurement": "Activity", "setting": "[28]", "value": -1, "unit": "g"}, {"measurement": "inhibition in vivo at 25 mg/kg", "setting": "[29]", "value": 52, "unit": "%"}, {"measurement": "Activity", "setting": "[30]", "value": -7, "unit": "g"}]}]}
